Experiments:
hDAT Y156F = settings: cited from earlier work
DAT [1] = target: T1, DAT (Rattus norvegicus, UniProt P23977); assay: Synaptosomal dopamine uptake assay, striatal synaptosomes; format: biochemical
DAT W84L = settings: cited from earlier work
hNET = hNET (Homo sapiens, UniProt P23975); format: cell-based; settings: hDAT vs hNET
In short: (§1)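 MDCK cells stably expressing hDAT, hNET or hSERT were kept in DMEM with 10% FBS, pen/strep and blasticidin (5 μg/mL) at 37 °C, 5% CO2. Radiolabeled neurotransmitter uptake ([3H]-DA, [3H]serotonin) was measured against test compound dose. Results were normalized to percent of the highest response, and IC50 was fitted by nonlinear regression from three independent experiments.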

[2] = system: DAT cysteine mutant T473C; assay: SCAM MTSEA-biotin biotinylation, HEK-293 cells; format: cell-based, human; settings: 20 μM KM822 coincubation
In short: (§2)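 SCAM used HEK-293 cells (Lipojet transfection) expressing N-terminally HA-tagged cysteine mutants on the C306A background. Cells were incubated with test compound (20 μM) before MTSEA-biotin labeling. Biotinylated DAT was pulled down on streptavidin beads and immunoblotted with anti-HA antibody. It was normalized to total DAT from unpurified lysates, then to the untreated band.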

DAT mutant D476N = assay: DA uptake dose-response inhibition assay, transiently expressed DAT mutant; format: cell-based, human; settings: D476N vs DAT-WT
In short: (§3)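 Mutants were made by site-directed mutagenesis. Single mutants used human WT DAT as background, and double cysteine mutants used C306A-DAT (DAT-XC). DA uptake dose-response gave IC50s from three or more independent experiments. Cysteine mutant IC50s were compared with DAT-XC, and D476 mutant IC50s with DAT-WT, by paired Student's t test.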

DAT-XC/W84C [3] = target: T2, DAT-XC/W84C (Homo sapiens, UniProt Q01959, C306A/W84C); assay: SCAM MTSEA-biotin biotinylation, HEK-293 cells; format: cell-based
T2 sequence (Q01959 1-620 W84C/C306A): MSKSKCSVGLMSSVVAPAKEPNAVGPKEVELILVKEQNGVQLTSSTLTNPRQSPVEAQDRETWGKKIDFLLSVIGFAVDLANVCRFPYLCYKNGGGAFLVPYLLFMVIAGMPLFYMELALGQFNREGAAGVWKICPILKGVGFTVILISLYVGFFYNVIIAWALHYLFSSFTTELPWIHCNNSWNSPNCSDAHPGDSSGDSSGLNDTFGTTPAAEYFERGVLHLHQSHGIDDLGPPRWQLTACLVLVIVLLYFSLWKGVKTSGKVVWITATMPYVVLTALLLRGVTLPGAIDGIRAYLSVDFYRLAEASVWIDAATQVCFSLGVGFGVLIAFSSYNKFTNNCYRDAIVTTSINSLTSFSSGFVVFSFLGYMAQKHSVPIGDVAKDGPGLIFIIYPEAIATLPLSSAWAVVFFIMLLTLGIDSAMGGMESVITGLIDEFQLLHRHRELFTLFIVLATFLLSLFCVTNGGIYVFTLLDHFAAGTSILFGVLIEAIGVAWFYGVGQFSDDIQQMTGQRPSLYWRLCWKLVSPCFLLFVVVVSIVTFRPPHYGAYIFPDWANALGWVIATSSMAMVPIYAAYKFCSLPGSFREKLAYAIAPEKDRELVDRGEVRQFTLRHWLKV

DAT [4] = target: T1, DAT; assay: Ex vivo slice fast scan cyclic voltammetry, Nucleus accumbens; settings: 50 μM KM822, NAc slices
In short: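 Rats were anesthetized with 2.5% isoflurane for 3 min and decapitated, and coronal NAc slices were cut into oxygenated ACSF (pH 7.4). After 30 min recovery at room temperature, slices were recorded at 32 °C by carbon-fiber microelectrode. Single pulses (400 μA, 4 ms, monophasic) were given every 3 min until baseline stabilized over three stimulations.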

DAT mutant D385C = assay: DA uptake dose-response inhibition assay, transiently expressed DAT mutant; format: cell-based, human; settings: D385C vs DAT-XC
In short: as §3

[5] = system: DAT cysteine mutant R544C; assay: SCAM MTSEA-biotin biotinylation, HEK-293 cells; format: cell-based, human; settings: 20 μM KM822 coincubation
In short: as §2

Y156F-DAT = Y156F-DAT (Homo sapiens, UniProt Q01959, Y156F); assay: DA uptake inhibition assay, transfected COS-7 cells; format: cell-based
In short: (§4)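 COS-7 cells (DMEM, 10% FBS, pen/strep, 37 °C, 5% CO2) were transiently transfected with WT or mutant human DAT using TransIT-LT1. Dopamine uptake was measured across a dose-response of test compound. Responses were normalized, and IC50 was obtained by nonlinear regression. Means and SEM come from three independent experiments, with the mutant compared against WT-DAT.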

Y335A-DAT = Y335A-DAT (Homo sapiens, UniProt Q01959, Y335A); assay: as above; format: cell-based
In short: as §4

WT-DAT = WT-DAT (Homo sapiens, UniProt Q01959); assay: DA uptake inhibition assay, transfected COS-7 cells; format: cell-based; settings: read-out: IC50 DA uptake inhibition; WT-DAT transfected COS-7 cells
DAT-XC/A372C [6] = assay: SCAM MTSEA-biotin biotinylation, HEK-293 cells; format: cell-based, human
DAT-XC/T316C [7] = assay: SCAM MTSEA-biotin biotinylation, HEK-293 cells; format: cell-based, human
In short: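 HEK-293 cells (Lipojet transfection) expressed HA-tagged DAT-XC/T316C. […] Streptavidin-purified biotinylated DAT was immunoblotted with anti-HA, normalized to total DAT in unpurified lysate, then to the untreated band. Eight independent experiments were run.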

[8] = system: DAT cysteine mutant D385C; assay: SCAM MTSEA-biotin biotinylation, HEK-293 cells; format: cell-based, human; settings: 20 μM KM822 coincubation
In short: as §2

wild type DAT = assay: [3H]-DA uptake kinetic assay, transiently transfected COS-7 cells; format: cell-based, human; settings: for Vmax of dopamine uptake: vehicle 71.5 ± 6.12
In short: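 WT human DAT was transiently expressed in COS-7 cells (TransIT-LT1). [3H]-dopamine saturation uptake was run with vehicle, 1 μM or 5 μM test compound. Vmax and Km were obtained from a Michaelis-Menten nonlinear regression fit. Figure data and kinetic constants are averaged over four independent experiments.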

DAT-XC/W84C [9] = target: T2, DAT-XC/W84C; assay: DA uptake dose-response inhibition assay, transiently expressed DAT mutant; format: cell-based; settings: W84C vs DAT-XC
In short: as §3

hSERT = hSERT (Homo sapiens, UniProt P31645); format: cell-based; settings: hDAT vs SERT
In short: as §1

DAT-XC/A372C [10] = settings: DAT-XC/A372C treated with cocaine; cited from earlier work
DAT Y335A = settings: cited from earlier work
DAT-XC/T316C [11] = settings: DAT-XC/T316C in the presence of cocaine; cited from earlier work

T1 sequence (P23977 whole entry): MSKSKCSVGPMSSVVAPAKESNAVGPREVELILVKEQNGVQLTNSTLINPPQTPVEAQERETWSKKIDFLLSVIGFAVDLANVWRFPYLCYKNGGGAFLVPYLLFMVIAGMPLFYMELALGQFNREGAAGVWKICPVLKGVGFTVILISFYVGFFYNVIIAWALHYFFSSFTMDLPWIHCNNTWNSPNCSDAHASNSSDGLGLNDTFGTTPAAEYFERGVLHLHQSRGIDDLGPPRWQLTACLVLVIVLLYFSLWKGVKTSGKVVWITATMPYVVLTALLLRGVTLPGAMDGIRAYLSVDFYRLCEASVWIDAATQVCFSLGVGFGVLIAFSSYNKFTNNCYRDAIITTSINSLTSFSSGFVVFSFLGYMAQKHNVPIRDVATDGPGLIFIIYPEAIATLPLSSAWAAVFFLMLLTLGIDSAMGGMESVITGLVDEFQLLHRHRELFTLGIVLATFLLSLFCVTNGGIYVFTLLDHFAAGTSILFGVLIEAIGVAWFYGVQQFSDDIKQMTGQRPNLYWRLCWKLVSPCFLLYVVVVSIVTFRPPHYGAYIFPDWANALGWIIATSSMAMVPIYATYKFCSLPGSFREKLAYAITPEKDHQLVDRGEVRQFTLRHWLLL
Sequence of Y156F-DAT (Q01959 whole entry Y156F): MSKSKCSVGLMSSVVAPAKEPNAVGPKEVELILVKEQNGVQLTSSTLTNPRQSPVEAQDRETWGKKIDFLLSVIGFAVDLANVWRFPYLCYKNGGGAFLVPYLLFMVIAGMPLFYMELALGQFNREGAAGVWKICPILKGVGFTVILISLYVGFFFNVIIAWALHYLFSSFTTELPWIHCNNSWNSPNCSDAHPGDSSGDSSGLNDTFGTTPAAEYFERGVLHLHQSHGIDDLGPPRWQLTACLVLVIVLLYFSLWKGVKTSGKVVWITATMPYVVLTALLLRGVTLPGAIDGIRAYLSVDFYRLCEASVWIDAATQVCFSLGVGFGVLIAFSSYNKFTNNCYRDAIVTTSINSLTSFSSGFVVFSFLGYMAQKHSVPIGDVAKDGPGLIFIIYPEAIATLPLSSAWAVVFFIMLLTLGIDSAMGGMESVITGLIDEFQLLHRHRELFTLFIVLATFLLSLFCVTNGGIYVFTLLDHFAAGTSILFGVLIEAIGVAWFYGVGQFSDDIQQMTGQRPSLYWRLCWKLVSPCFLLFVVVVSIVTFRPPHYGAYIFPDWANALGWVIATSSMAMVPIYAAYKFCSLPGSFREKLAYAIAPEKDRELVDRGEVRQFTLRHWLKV
Sequence of Y335A-DAT (Q01959 whole entry Y335A): as the sequence (Q01959 whole entry Y156F) above, with F156Y, Y335A counted along it
Sequence of hSERT (P31645 whole entry): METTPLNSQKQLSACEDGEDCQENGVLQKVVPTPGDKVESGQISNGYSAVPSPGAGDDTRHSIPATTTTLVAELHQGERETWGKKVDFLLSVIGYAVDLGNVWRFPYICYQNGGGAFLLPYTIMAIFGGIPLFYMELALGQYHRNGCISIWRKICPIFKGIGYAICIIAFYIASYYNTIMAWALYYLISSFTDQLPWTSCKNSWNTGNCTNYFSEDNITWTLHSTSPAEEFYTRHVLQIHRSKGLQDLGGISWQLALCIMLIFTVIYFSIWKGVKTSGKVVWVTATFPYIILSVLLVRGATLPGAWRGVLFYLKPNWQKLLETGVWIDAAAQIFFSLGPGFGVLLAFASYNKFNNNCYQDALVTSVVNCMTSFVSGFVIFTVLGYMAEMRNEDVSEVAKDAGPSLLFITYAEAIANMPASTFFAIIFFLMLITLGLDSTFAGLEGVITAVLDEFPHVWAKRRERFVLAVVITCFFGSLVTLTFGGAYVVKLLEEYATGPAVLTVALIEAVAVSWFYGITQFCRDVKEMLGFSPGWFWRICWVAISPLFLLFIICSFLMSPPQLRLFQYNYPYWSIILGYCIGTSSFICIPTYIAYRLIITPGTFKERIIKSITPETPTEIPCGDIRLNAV
Sequence of WT-DAT (Q01959 whole entry): as the sequence (Q01959 whole entry Y156F) above, with F156Y counted along it
Sequence of hNET (P23975 whole entry): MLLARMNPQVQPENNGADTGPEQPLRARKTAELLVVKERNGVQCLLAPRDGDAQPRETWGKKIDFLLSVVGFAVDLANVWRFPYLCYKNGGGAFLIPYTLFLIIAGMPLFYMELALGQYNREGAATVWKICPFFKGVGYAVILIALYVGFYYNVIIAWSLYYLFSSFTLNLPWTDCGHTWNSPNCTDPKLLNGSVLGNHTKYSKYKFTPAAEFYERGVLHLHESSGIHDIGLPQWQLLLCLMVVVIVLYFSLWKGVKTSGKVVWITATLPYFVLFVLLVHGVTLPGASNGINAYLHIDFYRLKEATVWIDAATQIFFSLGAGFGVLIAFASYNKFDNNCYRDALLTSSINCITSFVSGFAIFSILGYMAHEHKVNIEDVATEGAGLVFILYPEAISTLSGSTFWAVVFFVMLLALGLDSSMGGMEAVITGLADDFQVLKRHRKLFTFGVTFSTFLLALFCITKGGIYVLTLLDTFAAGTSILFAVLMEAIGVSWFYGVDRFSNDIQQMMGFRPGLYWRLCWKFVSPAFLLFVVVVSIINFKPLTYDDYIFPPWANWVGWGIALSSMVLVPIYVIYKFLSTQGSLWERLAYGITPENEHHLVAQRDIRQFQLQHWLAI

## CCCCN1[C@@H]2CC[C@H]1CC(OC(c1ccc(F)cc1)c1ccc(F)cc1)C2 (some centres unmarked) [JHW-007]
hDAT Y156F
  potency change by Y156F mutation: significantly reduced

## Fc1ccc(C(OCCN2CCN(CCCc3ccccc3)CC2)c2ccc(F)cc2)cc1 [GBR12909]
DAT [1]; 1 μM GBR12909
  total DA uptake in striatal synaptosomes: significantly blocked
DAT W84L
  change of apparent potency in W84 to leucine mutant: decrease in apparent potency

## NC(=O)C[S@+]([O-])C(c1ccccc1)c1ccccc1 [S-modafinil]
hDAT Y156F
  potency change by Y156F mutation: significantly reduced

## CCc1ccc2[nH]c3nc(SCCNS(=O)(=O)c4ccc(NC(C)=O)cc4)nnc3c2c1 [KM822]
hNET
  potency for hDAT transport inhibition higher than for hNET: 30 folds
[2]
  effect on MTSEA-biotin biotinylation: no effect
DAT mutant D476N
  change of apparent potency in mutant: lowered
DAT-XC/W84C [3]; 20 μM KM822 coincubation
  effect on MTSEA-biotin biotinylation: significantly decreased
DAT [4]
  effect on stimulated DA release / cocaine-induced changes in DA release: did not affect
DAT [4]; cumulative cocaine, significant at 30 μM cocaine
  effect on cocaine-induced inhibition of DA uptake (app Km): significantly reduced
DAT mutant D385C
  change of apparent potency in mutant: lowered
[5]
  effect on MTSEA-biotin biotinylation: no effect
Y156F-DAT; COS-7 cells
  potency in Y156F-DAT mutant as compared to WT-DAT: unchanged
Y156F-DAT; read-out: IC50 DA uptake inhibition, Y156F-DAT transfected COS-7 cells
  IC50: 3.3 ± 0.45 µM
Y335A-DAT; COS-7 cells
  potency reduction in Y335A mutant vs WT-DAT: 3 fold
Y335A-DAT; read-out: IC50 DA uptake inhibition, Y335A-DAT transfected COS-7 cells
  IC50: 12.8 ± 1.4 µM
WT-DAT
  IC50: 3.8 ± 0.88 µM
DAT-XC/A372C [6]; 20 μM KM822
  effect on MTSEA-biotin labeling: no significant change
DAT-XC/T316C [7]; 20 μM KM822
  effect on MTSEA-biotin labeling: increased
[8]
  effect on MTSEA-biotin biotinylation: no effect
Wild type DAT; in the presence of 1 μM KM822
  Vmax of dopamine uptake: 65.8 ± 8.71 μmol/min/well
Wild type DAT; in the presence of 5 μM KM822
  Vmax of dopamine uptake: 57.9 ± 4.15 μmol/min/well
Wild type DAT; uptake kinetics
  manner of dopamine uptake inhibition: noncompetitive
DAT-XC/W84C [9]
  change of potency in mutant: increase in potency
hSERT
  potency for hDAT transport inhibition higher than for SERT: 50 folds

## COC(=O)[C@H]1[C@@H](OC(=O)c2ccccc2)C[C@@H]2CC[C@H]1N2C [cocaine]
DAT [1]; 100 μM cocaine
  total DA uptake in striatal synaptosomes: significantly blocked
DAT-XC/W84C [3]; 100 μM cocaine coincubation
  effect on MTSEA-biotin labeling: not affected
DAT-XC/A372C [10]
  labeling with a maleimide-based biotin molecule: no change in labeling
DAT W84L
  change of apparent potency in W84 to leucine mutant: increased apparent potency
DAT-XC/A372C [6]; 100 μM cocaine
  effect on MTSEA-biotin labeling: no change in labeling
DAT Y335A
  potency change by Y335A mutation: markedly impairs
DAT-XC/T316C [7]; 100 μM cocaine
  effect on MTSEA-biotin labeling: increased labeling
hDAT Y156F
  binding affinity change by Y156F mutation: unaffected
DAT-XC/T316C [11]
  labeling with a maleimide-based biotin molecule: increased labeling

## CN1[C@@H]2CC[C@H]1C[C@@H](OC(c1ccccc1)c1ccccc1)C2 [benztropine]
DAT W84L
  change of apparent potency in W84 to leucine mutant: decrease in apparent potency

Source: article PMC6703927 (ACS chemical neuroscience, 2019)
